{
  "source": "paper PMC2754715",
  "about": "(Chemical biology & drug design, 2009)",
  "key": {"Mouse plasma stability": {"assay": "Mouse plasma stability", "assay_type": "in vitro ADME"}, "[1]": {"tested_on": "LPS-induced lethality in mice", "assay": "LPS-induced endotoxic shock model", "assay_type": "in vivo", "details": "for Protection from lethal dose of LPS (mortality/morbidity): 40 mg/kg ip pretreatment, 24 h observation", "method_in_brief": "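C57 mice (8–12 weeks, 20–25 g, n = 8) get test compound i.p., then immediately a lethal i.p. LPS challenge. D-galactosamine (40 μg/g, as 4 μg/μL in DMSO) and E. coli LPS (0.25 μg/mouse, in 0.1 mL PBS with 1% BSA) are injected i.p. Controls get DMSO, then LPS. Mortality and morbidity are checked hourly for 24 h.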"}, "Solubility": {"assay": "Solubility", "assay_type": "physicochemical"}, "[2]": {"tested_on": "TNF-α secretion by LPS-stimulated THP-1 cells", "assay": "TNF-α secretion assay in LPS-stimulated THP-1 cells", "assay_type": "cell-based, human", "details": "for Suppression of TNF-α secretion (in words): 50 μg/ml, Figure 2; for inhibition at 100 µg/mL: Homo sapiens, THP-1, read-out: % Inhibition of TNF-α secretion", "method_in_brief": "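THP-1 cells (RPMI-1640 with 0.05 mM 2-mercaptoethanol, 2 mM glutamine, 10% FBS) plated in log phase at 4 × 10^5/well. After 24 h, 50 nM PMA is added with test compound; after 24 h more, medium is replaced with compound-only medium. After 24 h, LPS 10 μg/ml is added, supernatants taken at 2 h, and human TNF-α measured by ELISA against the kit standard curve. Run in triplicate; % inhibition.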"}, "LITAF": {"tested_on": "LITAF", "assay": "Western blot of LITAF expression in cells", "assay_type": "cell-based", "details": "Figure 6"}, "Caco-2": {"tested_on": "Caco-2", "assay": "Caco-2 permeability", "assay_type": "in vitro ADME"}, "[3]": {"assay": "Preliminary pharmacokinetic evaluation", "assay_type": "in vivo, mice", "details": "for half-life: mouse, in vivo"}, "THP-1 cells": {"tested_on": "THP-1 cells", "assay": "Cytotoxicity", "assay_type": "cell-based, human", "details": "at concentrations active in the TNF-α secretion assay"}, "[4]": {"assay": "Chemical stability in aqueous buffer", "assay_type": "physicochemical"}, "TNF-α release in mice": {"tested_on": "TNF-α release in mice", "details": "cited from earlier work"}, "[5]": {"tested_on": "TNF-α release from NIH3T3 cells", "details": "cited from earlier work"}, "[6]": {"tested_on": "PRAK (p38-regulated/activated kinase)", "details": "kinase selectivity screening; cited from earlier work"}, "IκB kinase (IKK)": {"tested_on": "IκB kinase (IKK)", "details": "kinase selectivity screening; cited from earlier work"}, "Aurora B": {"tested_on": "Aurora B", "details": "kinase selectivity screening; cited from earlier work"}, "[7]": {"tested_on": "DYRK1A (dual-specificity tyrosine-phosphorylated and regulated kinase 1A)", "details": "kinase selectivity screening; cited from earlier work"}, "[8]": {"tested_on": "MAPKAP-K3 (MAPK-activated protein kinase 3)", "details": "kinase selectivity screening; cited from earlier work"}},
  "data": [
    {"smiles": "COC1=CC(=O)O[C@@H](/C=C/c2ccccc2)C1", "note": "[Compound 1, kavain]", "values": [
      {"measurement": "Mouse plasma stability, remaining", "setting": "Mouse plasma stability; at 2h, 5 μM dose", "result": "99% remaining at 2h (5 μM dose)"},
      {"measurement": "Stability in plasma (in words)", "setting": "Mouse plasma stability; mouse plasma", "result": "good chemical stability"},
      {"measurement": "Protection from lethal dose of LPS (mortality/morbidity)", "setting": "[1]", "result": "no mortality or overt morbidity observed for at least 24 hours"},
      {"measurement": "solubility", "setting": "Solubility; PBS buffer, pH 7, aqueous buffer", "result": "> 500", "unit": "µM"},
      {"measurement": "Solubility (in words)", "setting": "Solubility; pH 7", "result": "highly soluble"},
      {"measurement": "Suppression of TNF-α secretion (in words)", "setting": "[2]", "result": "reproducibly active"},
      {"measurement": "inhibition at 100 µg/mL", "setting": "[2]", "result": 98, "unit": "%"},
      {"measurement": "LITAF expression", "setting": "LITAF", "result": "evidently do not"},
      {"measurement": "Caco-2 permeability, Papp(B→A)/Papp(A→B)", "setting": "Caco-2", "result": "Papp(B→A)/Papp(A→B)=0.7"},
      {"measurement": "Cell permeability (in words)", "setting": "Caco-2; Caco-2 assay", "result": "high level of cell permeability"},
      {"measurement": "Clearance (in words)", "setting": "[3]; following dosing, mice", "result": "rapidly cleared"},
      {"measurement": "half-life", "setting": "[3]; iv, 1 mg/kg", "result": "< 15", "unit": "min"},
      {"measurement": "half-life", "setting": "[3]; po, 10 mg/kg", "result": "< 40", "unit": "min"},
      {"measurement": "Cytotoxicity", "setting": "THP-1 cells", "result": "did not show any cytotoxicity"},
      {"measurement": "Chemical stability (in words)", "setting": "[4]; aqueous buffer", "result": "good chemical stability"},
      {"measurement": "Chemical Stability, degradation", "setting": "[4]; at 1 hr, pH=7", "result": "<10% degradation at 1 hr, pH=7"}
    ]},
    {"smiles": "COC1=CC(=O)O[C@@H](CCc2ccccc2)C1", "note": "[Compound 2, dihydrokavain]", "values": [
      {"measurement": "Survival rate at 24 h", "setting": "[1]; 40 mg/Kg ip pretreatment", "result": 30, "unit": "%"},
      {"measurement": "Delay in time of death compared to vehicle treated animals", "setting": "[1]; 40 mg/Kg ip, animals that died", "result": "about a two hour delay"},
      {"measurement": "Protection from lethal dose of LPS (mortality/morbidity)", "setting": "[1]", "result": "only partially protected"},
      {"measurement": "Suppression of TNF-α secretion (in words)", "setting": "[2]", "result": "reproducibly active"},
      {"measurement": "% Inhibition of TNF-α secretion", "setting": "[2]; LPS-treated THP-1 cells, 100 μg/ml, replicates in parentheses", "result": "95 (3) %"},
      {"measurement": "Cytotoxicity", "setting": "THP-1 cells", "result": "did not show any cytotoxicity"},
      {"measurement": "Inhibition of TNF-α release in mice (in words)", "setting": "TNF-α release in mice", "result": "most potent inhibitor"},
      {"measurement": "Inhibition of TNF-α release (in words)", "setting": "[5]", "result": "lower activity"}
    ]},
    {"smiles": "COC1=CC(=O)O[C@@H](CCc2ccc3c(c2)OCO3)C1", "note": "[Compound 3, dihydromethysticin]", "values": [
      {"measurement": "Suppression of TNF-α secretion (in words)", "setting": "[2]", "result": "essentially inactive"},
      {"measurement": "Suppression of TNF-α secretion (in words)", "setting": "[2]; listed as dihydromethysticin", "result": "inactivity"},
      {"measurement": "inhibition at 100 µg/mL", "setting": "[2]", "result": 37, "unit": "%"}
    ]},
    {"smiles": "COC1=CC(=O)O[C@@H](/C=C/c2ccc3c(c2)OCO3)C1", "note": "[Compound 4, methysticin]", "values": [
      {"measurement": "Suppression of TNF-α secretion (in words)", "setting": "[2]", "result": "essentially inactive"},
      {"measurement": "Suppression of TNF-α secretion (in words)", "setting": "[2]; listed as methysticin", "result": "inactivity"},
      {"measurement": "inhibition at 100 µg/mL", "setting": "[2]", "result": 43, "unit": "%"}
    ]},
    {"smiles": "COc1ccc(C=CC(=O)c2c(O)cc(OC)cc2OC)cc1", "note": "[Compound 8, flavokavain A]", "values": [
      {"measurement": "Inhibition of PRAK", "setting": "[6]", "result": "inhibits"},
      {"measurement": "Inhibition of IKK", "setting": "IκB kinase (IKK)", "result": "inhibits"},
      {"measurement": "Inhibition of Aurora B", "setting": "Aurora B", "result": "inhibits"},
      {"measurement": "Inhibition of DYRK1A", "setting": "[7]", "result": "inhibits"},
      {"measurement": "Inhibition of MAPKAP-K3", "setting": "[8]", "result": "inhibits"}
    ]},
    {"smiles": "COC1=CC(=O)OC(c2ccc(-c3ccccc3)cc2)C1", "note": "(stereo not drawn) [Compound 15, 6-(Biphenyl-4-yl)-4-methoxy-5,6-dihydro-2H-pyran-2-one]", "values": [
      {"measurement": "inhibition at 100 µg/mL", "setting": "[2]", "result": -9, "unit": "%"}
    ]},
    {"smiles": "COC(=O)/C=C(\\CC(O)c1ccc(-c2ccccc2)cc1)OC", "note": "(stereo not drawn) [Compound 16, (E)-Methyl 5-(biphenyl-4-yl)-5-hydroxy-3-methoxypent-2-enoate]", "values": [
      {"measurement": "Suppression of TNF-α secretion", "setting": "[2]", "result": "≥ 50", "unit": "%"},
      {"measurement": "Dose response of TNF-α secretion suppression", "setting": "[2]; Figure 5", "result": "dose-responsive manner"},
      {"measurement": "inhibition at 100 µg/mL", "setting": "[2]", "result": 58, "unit": "%"},
      {"measurement": "LITAF expression", "setting": "LITAF", "result": "nearly ablated LITAF expression"}
    ]},
    {"smiles": "COc1cc2c(cc1O)CC[n+]1cc3c(OC)c(OC)ccc3cc1-2.[I-]", "note": "[Jatrorrhizine iodide]", "values": [
      {"measurement": "Protection from lethal dose of LPS (mortality/morbidity)", "setting": "[1]", "result": "render mice immune to endotoxic shock-mediated death"},
      {"measurement": "Health of surviving animals", "setting": "[1]; 40 mg/kg ip, after 24h", "result": "poor health"}
    ]}
  ]
}
